Source: ChEMBL document CHEMBL1125794, “Synthesis and antihypertensive activity of pyran oxygen and amide nitrogen replacement analogues of the potassium channel activator cromakalim” (1991)

What was measured:
Assay type in all cases: functional, Artery
[1] = system: Rattus norvegicus; assay: The compound was tested for the maximum fall in systolic blood pressure 1-6 hr of 10.0 mg/kg oral dose administration in rats
Method in brief: (§1)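 Conscious spontaneously hypertensive rats of Japanese (Okamoto) strain, 14-24 weeks old, hypertensive if systolic pressure >180 mmHg; groups of six per dose level unless indicated. Oral gavage via esophageal needle as solution or suspension in 1% w/v methylcellulose. Tail-cuff systolic pressure (each value mean of ≥6 recordings) taken predose and at intervals up to 6 h postdose.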

[2] = system: Rattus norvegicus; assay: The compound was tested for the maximum fall in systolic blood pressure 1-6 hr of 3.0 mg/kg oral dose administration in rats; method in brief: as §1
[3] = system: Rattus norvegicus; assay: The compound was tested for the maximum fall in systolic blood pressure 1-6 hr of 10 mg/kg oral dose administration in rats; method in brief: as §1
[4] = system: Rattus norvegicus; assay: The compound was tested for the maximum fall in systolic blood pressure 1-6 hr of 1.0 mg/kg oral dose administration in rats; method in brief: as §1
[5] = system: Rattus norvegicus; assay: The compound was tested for the maximum fall in systolic blood pressure 1-6 hr of 0.3 mg/kg oral dose administration in rats; method in brief: as §1
[6] = system: Rattus norvegicus; assay: The compound was tested for the maximum fall in systolic blood pressure 1-6 hr of 3 mg/kg oral dose administration in rats; method in brief: as §1
[7] = system: Rattus norvegicus; assay: The compound was tested for the maximum fall in systolic blood pressure 1-6 hr of 0.1 mg/kg oral dose administration in rats; method in brief: as §1

Row | SMILES | Max fall in blood pressure [1] [%] | Max fall in blood pressure [2] [%] | Max fall in blood pressure [4] [%] | also measured
1 | CC1(C)Cc2ccc(C#N)cc2C(NC(=O)c2ccccc2)C1O (centres undefined) | 44 | 16 |  | 
2 | CC1(C)Oc2ccc(Cl)cc2C(N2CCCC2=O)C1O (centres undefined) |  |  |  | Max fall in blood pressure [3]: 37%
3 | CC(=O)NC1c2cc(C#N)ccc2CC(C)(C)C1O (centres undefined) |  | 34 | 22 | 
4 | CNC(=O)NC1c2cc(C#N)ccc2OC(C)(C)[C@H]1O (some centres undefined) |  |  | 61 | Max fall in blood pressure [5]: 31%
5 | CC1(C)C=C(N2CCCC2=O)c2cc(Br)ccc2N1 |  |  |  | Max fall in blood pressure [3]: 4%
6 | CN(C)C(=O)CC1c2cc(C#N)ccc2OC(C)(C)C1O (centres undefined) |  | 51 | 28 | 
7 | CC1(C)C=C(N2CCCC2=O)c2cc(Cl)ccc2N1 |  |  |  | Max fall in blood pressure [3]: 13%
8 | CC1(C)Oc2ccc(C#N)cc2C(NC(=O)c2ccccc2)C1O (centres undefined) | 41 |  |  | Max fall in blood pressure [5]: 16%
9 | CNC(=O)CC1c2cc(C#N)ccc2OC(C)(C)C1O (centres undefined) |  | 9 |  | 
10 | CNC(=O)NC1c2cc(C#N)ccc2CC(C)(C)C1O (centres undefined) | 52 | 23 |  | 
11 | CN1CCC(C2c3cc(C#N)ccc3OC(C)(C)C2O)C1=O (centres undefined) | 21 |  |  | Max fall in blood pressure [6]: 10%
12 | CC1(C)C=C(N2CCCC2=O)c2cc(C#N)ccc2C1 |  | 50 | 23 | 
13 | CC1(C)C=C(N2CCCC2=O)c2cc(C#N)ccc2O1 |  |  |  | Max fall in blood pressure [7]: 12%; Max fall in blood pressure [5]: 47%
14 | CC1(C)Nc2ccc(C#N)cc2C(N2CCCC2=O)C1O (centres undefined) | 39 | 26 |  | Max fall in blood pressure [3]: 9%
15 | CC1(C)Nc2ccc(Cl)cc2C(N2CCCC2=O)C1O (centres undefined) |  |  |  | Max fall in blood pressure [3]: 8%
16 | CC1(C)Nc2ccc(Br)cc2C(N2CCCC2=O)C1O (centres undefined) |  |  |  | Max fall in blood pressure [3]: 6%
17 | CC1(C)Oc2ccc(C#N)cc2C(N2CCCC2=O)C1O (centres undefined) [CROMAKALIM] |  |  | 47 | Max fall in blood pressure [5]: 39%
18 | CC1(C)Cc2ccc(C#N)cc2C(N2CCCC2=O)C1O (centres undefined) | 32 | 29 |  | 
19 | CC(=O)NC1c2cc(C#N)ccc2OC(C)(C)C1O (centres undefined) |  | 47 | 67 | Max fall in blood pressure [7]: 18%
20 | CC(=O)CC1c2cc(C#N)ccc2OC(C)(C)C1O (centres undefined) | 30 |  | 5 | 
21 | CC1(C)C=C(N2CCCC2=O)c2cc(C#N)ccc2N1 | 49 | 29 | 10 | 
